Source: ChEMBL document CHEMBL4513216, “Probing the Open Global Health Chemical Diversity Library for Multistage-Active Starting Points for Next-Generation Antimalarials” (ACS Infect Dis, 2020)

Assay: Toxicity liver stage against HepG2, at 10uM
Type: cell-based
Design: test concentration 10 uM, cell line HepG2-A16-CD81EGFP
Settings: human, HepG2-A16-CD81EGFP cells; read-out: INHIBITION
How it was run: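 Uninfected HepG2-A16-CD81EGFP cells, 3 × 10^3 per well, 1536-well, plated on prespotted compound at 10 μM final, parasite-free screening media added to match infected plates; puromycin 10 μM positive, DMSO 0.5% negative; run in parallel with 48 h PbLuc assay at 37 °C, 5% CO2; viability by CellTiter-Glo luminescence, normalized to controls.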

SMILES | cytotoxicity at 10 µM [%]
COc1ccc(-n2ccc(C(=O)N3CCC(C(N)=O)C3)n2)cc1 (stereo not given) | -6.04
Cc1nccn1CCCNC(=O)C1CCCCN1Cc1ccncc1 (stereo not given) | -8.18
CCN(C)S(=O)(=O)N1C[C@H]2CC[C@@H](C1)N(Cc1cscn1)C2=O | 11
COc1ccc(-n2cccn2)c(CN2CCOCC(CN(C)C)C2)c1 (stereo not given) | -14.6
Cc1nc2n(n1)CC(NCCc1cccs1)CC2 (stereo not given) | -9.77
CS(=O)(=O)NCc1nnc2n1CCN(Cc1cccnc1)C2 | -70.9
Cc1nc(N(C)C)nc(-c2cccc(-c3ccn(CCCO)n3)c2)c1C | -6.51
Cc1cccc(OCC(O)CNCc2c(C)nn(C)c2N(C)C)c1 (stereo not given) | -2.45
CNC(=O)c1ccc(C(=O)N2CCCC(n3cc(C)cn3)C2)cn1 (stereo not given) | -0.884
CS(=O)(=O)N1CCCC(c2cncc(Nc3ccccn3)n2)C1 (stereo not given) | 0.609
Cc1cc(C(=O)N2CCN(C)CC2)nn1CC(=O)NCc1ccccn1 | -3.58
O=C(c1ccc2c(c1)[nH]c(=O)n2C1CCC(O)CC1)N1CCOCC1 (stereo not given) | -41.4
Cn1c2c(c(=O)n1C)CN(C(=O)c1ccsc1)CCC2 | 5.04
COc1ccc(C(=O)c2cnc(C(C)C)n2C)cc1 | 15.5
COC(=O)c1cc2n(n1)CCN(C(=O)c1csc(CN(C)C)n1)C2 | -8.44
CC(C)CC(=O)N1CCN(C(=O)NC(C)C)CC2(CC(=O)N(C)C2)C1 (stereo not given) | 3.25
Cc1ncc(CN2CCC(N(C)Cc3noc(C4CC4)n3)C2)s1 (stereo not given) | -3.16
O=C(c1cccc2cccnc12)N1CCCN(c2cccnn2)CC1 | -3.2
O=C(c1ccccc1OC1CCCC1)N1CCCC(n2cncn2)C1 (stereo not given) | -0.0581
CCS(=O)(=O)N1CCCC2(COCCN(c3nncs3)C2)C1 (stereo not given) | 7.77
COc1cccc(F)c1C(C)NC(=O)NCc1cnc(C)s1 (stereo not given) | -4.94
Cc1ccccc1CS(=O)(=O)NCCCN1CCCC1 | -7.49

SMILES | cytotoxicity at 10 µM [%]
O=C(O)[C@@H]1CN(C(=O)CC2CCCC2)C[C@H]1c1ccc(F)cc1 | -10.2
COc1ccc(F)cc1C(C)NC(=O)Nc1nnc(C)s1 (stereo not given) | -1.01
Cn1c(=O)oc2cc(Nc3ncc(C#N)cc3Cl)ccc21 | 4.93
CC(C)CCN(C(=O)CCn1cc(S(N)(=O)=O)cn1)C1CC1 | 3.92
COC[C@H]1CC[C@@H]2[C@@H](CCN2Cc2ccco2)O1 | -137
CC(C)N1CCn2c(nc3cc(C(N)=O)ccc32)C1 | -11.3
CN1CCN(C(=O)c2ccc(=O)n(C)c2)Cc2ccccc21 | -10.2
COc1ccc(CCn2cnc(C#N)n2)cc1 | 0.866
O=C(CCn1c(C(F)(F)F)cc2cccnc21)N1CCC(O)CC1 | -28.5
CCOCC1CC2(CCN(C(=O)C3CCSCC3)CC2)CO1 (stereo not given) | 2.5
CN(CCc1cn[nH]c1)C(=O)C1CC(=O)N(Cc2ccccn2)C1 (stereo not given) | -6.47
CC(C)c1ncc(Cl)c(C(=O)N2CCN(C3CC3)CC2)n1 | 3.78
Cc1nc(C2CCCCC2)sc1C(=O)O | 15
COc1ccc(CNC(=O)NCCc2nc(C)c(C)s2)cn1 | -0.0813
O=C(Cc1cccc(O)c1)N1CCC2(CC1)c1ccccc1CC2O (stereo not given) | 2.28
Cc1nn(C)c(C)c1C1CCCN1c1ncnc2[nH]ccc12 (stereo not given) | 3.45
COc1ccccc1CN1C[C@@H](F)[C@@H](OCc2nc3ncccc3[nH]2)C1 | 6.96
COc1cccc(-c2nc(C)c(C(=O)N[C@@H](C)C(=O)O)s2)c1 | 6.51
Cc1sc2ccccc2c1S(=O)(=O)NCCNC(=O)C(C)C | -0.238
CS(=O)(=O)NCC1CCCN(C(=O)Nc2cccc3ccccc23)C1 (stereo not given) | -139
Cc1ccccc1S(=O)(=O)N(C)[C@@H]1CC[C@@H](n2ccnc2C)[C@@H]1O | -1.07
Cc1nn(C)c2c(=O)n(Cc3ccc(Cl)cc3)nnc12 | -3.02

SMILES | cytotoxicity at 10 µM [%]
Cc1ccc(-c2nnc(CN3CC[C@H](CO)[C@@H](O)C3)o2)n1C | -4.39
O=C(c1ccncc1F)N1CC[C@@H]2OC(COCC3CC3)CC[C@@H]21 (stereo not given in full) | -4.03
CC(CNC(=O)c1cc(Cl)ccc1I)N1CCCC1 (stereo not given) | -5.28
Cc1ccc(NC(=O)C2CCc3ccccc3N2)cc1 (stereo not given) | -5.57
O=C(Nc1ccccc1)[C@H]1CN2CC[C@H]1C[C@@H]2Cn1cc(CCO)nn1 | -0.843
CCC(C(=O)Nc1ccc2cn(CC)nc2c1)N1CCCC1=O (stereo not given) | -46.7
CC(=O)N1CCCC(c2ccnc(N(C)C)n2)C1 (stereo not given) | -16.2
CC(Cn1cccn1)NCc1nc(-c2ccc3c(c2)OCO3)no1 (stereo not given) | -12.4
CCN(CC)c1nc2sc(C(=O)NC(C)(C)C(=O)OC)cc2s1 | 3.58
Cc1nn(C)c(C)c1CCNC(C)c1ccc(-n2ccnc2C)cc1 (stereo not given) | 31.6
COc1ccc(C2SC(C)=Nc3c2c(=O)[nH]n3C2CCCC2)cc1O (stereo not given) | 9.98
CC(C)CCC1=NC2(CCN(C(=O)CN3CCCC3=O)CC2)C(=O)N1 | -3.07
CCc1cnc(CN(C)C(=O)Nc2cnn(CC3CCCO3)c2)s1 (stereo not given) | 4.03
CC(C)c1noc(CCC(=O)N2CCCC(n3ccnc3)C2)n1 (stereo not given) | 5.58
CC[C@@H](C)[C@@H](N)C(=O)Nc1cccc(-c2cnc(N(C)C)nc2)c1 | -4.78
Cc1nc(N2CCCC2)nc2c1CN(C(=O)c1ccco1)CC2 | 5.29
CC(C)OCCC(=O)NCC(c1c(F)cccc1F)N(C)C (stereo not given) | -1.19
CC(C)NC(=O)CCCn1cnc2ccccc2c1=O | 15.2
CCNC(=O)CCCC(=O)N1CCc2cc(Cl)cc(Cl)c2C1 | -15.1
Cc1nn(C)cc1C(=O)N1CCC(C(=O)c2nc3ccccc3s2)CC1 | 8.12
Cc1ccccc1CN1CCCC1c1cncc(Nc2nncs2)n1 (stereo not given) | 1.66
CN1CCN(C(=O)c2ncn3c2CNS(=O)(=O)c2ccccc2-3)CC1 | 4.5

SMILES | cytotoxicity at 10 µM [%]
Cc1nn(CCCNC(=O)C2CCN(S(C)(=O)=O)CC2)cc1Br | -7.24
CC(C)c1noc(C(C)N2CCN(Cc3cccs3)CC2)n1 (stereo not given) | -6.18
CC(C)c1noc(C(C)N2CCN(CCCN3CCCC3=O)CC2)n1 (stereo not given) | -14.3
Cc1cc(C)nc(N2C[C@H]3OC(=O)N(CCc4cccc(Cl)c4)[C@H]3C2)n1 | 6.72
O=C(Cc1csc(N2CCNC2=O)n1)NCC1(c2ccccc2)CC1 | -123
COCCN1CCCC12CCCN(c1ncccn1)C2 (stereo not given) | -6.9
COC[C@@H]1CCC[C@]12CN(CCc1ccccc1)CCO2 | 0.312
Cc1ccc(C(=O)N2CCC3(CCC(=O)N(CC(C)O)C3)CC2)c(O)c1 (stereo not given) | 11
O=c1[nH]cnc2[nH]c(N3CCCCC3)nc12 | 3.03
CN(c1ccc(CNC(=O)c2ccc(O)nc2)cc1)C1CCCCC1 | -0.77
Cc1ccc(CN2C[C@@H](OCc3csc(C)n3)[C@H]3COC[C@H]32)s1 | -5.21
Cc1cnn(CC2CCCN2Cc2coc(-c3ccccc3)n2)c1 (stereo not given) | -5.26
CCn1cc(S(=O)(=O)NC(=O)CCc2c[nH]c3ccccc23)cn1 | -11.3
Cn1ccnc1CNC(=O)CCc1cccc(F)c1 | 0.293
CN1CCN(Cc2nnc(C3CCN(S(C)(=O)=O)CC3)n2C)CC1 | 4.67
Cc1nccn1-c1cc(CNC(=O)CCNC(=O)OC(C)(C)C)ccn1 | -1.7
Cc1ccc(CN2CCc3c(C(=O)N(C)C)nn(C)c3C2)s1 | -12.4
CCN1CCO[C@@H]2CN(C(=O)NCc3ccccc3)CC[C@@H]2C1 | -117
O=c1[nH]c(CN(Cc2ccco2)C2CCCC2)nc2ccccc12 | 11.6
CCn1ccc(NS(=O)(=O)c2cccc(COC)c2)n1 | -5.41
COc1cc(Nc2c(C#N)c(=O)n(C)c(=O)n2C)cc(OC)c1 | -3.65
CN(C)CC1CCN(Cc2nccn2CC(F)(F)F)CC1 | 4.99

SMILES | cytotoxicity at 10 µM [%]
CC(=O)Nc1ccc(CNC(=O)CNCc2snnc2C)cc1 | 8.43
CNS(=O)(=O)c1cccc(CNc2cc(C(F)(F)F)ccn2)c1 | -6.85
FC(F)(F)c1nc(NC2CCCC2)c2ccccc2n1 | 15.8
CC(=O)N1N=C(c2cccs2)OC1C(=O)Nc1ccc(C(C)C)cc1 (stereo not given) | -12.7
CCCSCC(=O)N1CCN(c2ccc(C)cc2)CC1C (stereo not given) | -165
CC(NC(=O)Cn1ccc(=O)n(C)c1=O)c1ccccc1F (stereo not given) | -10.6
CCCNC(=O)CN1CCC(NC(=O)c2cc(CC)ccc2O)CC1 | 1.93
c1ccc(Cc2cccc(C3CCCN3C3CCOCC3)n2)cc1 (stereo not given) | 1.62
CCCn1ncc(CN(Cc2ccsc2)Cc2ccco2)c1C | 9.27
CCCC(=O)NC1CCCN(Cc2cccs2)C1 (stereo not given) | -3.25
CC(=O)c1ccc(C(=O)N2CCCCC2c2nc[nH]n2)cc1 (stereo not given) | -5.3
CC(O)CN1CCN(C(=O)c2cnn(-c3ccc(Cl)cc3)c2)CC1 (stereo not given) | -10.3
CCNC(=O)[C@@H]1C[C@@H](N)CN1C(=O)Cc1cc(C)ccc1C | 1.87
O=C(Nc1cccnc1-n1cncn1)C1CCC1 | -4.32
CN(CCc1cccs1)C1CCCN(Cc2noc(C3CC3)n2)C1 (stereo not given) | -12.5
COc1cccc2c1N(Cc1noc(C3CC3)n1)CCC2 | -5.59
CN1CCC2(Cc3ccccc3CN(C(=O)c3ccc(Cl)cc3)C2)C1 (stereo not given) | -3.12
CC(C)Nc1nc2c(cc1C(=O)NCC1CC1)CCN(CC1CC1)CC2 | 46.5
Cc1csc(N2CCN(C(=O)CCn3cncn3)CC2)n1 | -5.97
O=S1(=O)c2cccnc2OC(Cc2ccccc2)CN1CC1CC1 (stereo not given) | -2.46
Cc1cc(C(=O)NC2CCc3c(ccc(=O)n3CC(C)C)C2)no1 (stereo not given) | 7.15
Cc1cnn(CCCNC(=O)C2CCCCN2Cc2ccncc2)c1 (stereo not given) | -7.85
